One series concerns SK-N-SH. As to the kind of experiment: Cytotoxicity against human SK-N-SH cells after 48 hrs. It counts as functional, cell-based. Summed up: (§1)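 Cells were seeded at 5 × 10^5 per T75 flask and grown to about 80% confluency. Lines were NB (IMR-32, SH-SY5Y, SMS-KCNR, SK-N-SH) or primary human lung fibroblasts (LF1, passage 10). Cells were exposed to 2.5–40 μM drug for 48 hrs and viability was read by MTS. Triplicates were run, and values are mean ± SD of a representative experiment as % viability of untreated cells.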

Series [1] relates to SMS-KCNR. The series can be described thus: Induction of apoptosis in SMS-KCNR cells assessed as increase in caspase 8 activation by Western blotting. Format: functional, cell-based. As to conditions: Homo sapiens. Summed up: (§2)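 SMS-KCNR cells at about 80% confluency were treated with 3 μM drug for the indicated times, then lysed in NP-40 buffer with protease and phosphatase inhibitors. Lysates (50 μg protein per lane) were run on 12% SDS-PAGE and blotted to PVDF. Blots were blocked in 5% milk and probed overnight at 4 °C with 1:1000 primary antibodies in 5% BSA. Targets were phospho and total JNK, p38 and Akt, pro and active caspase-3, -8 and -9, and cleaved PARP-1, with β-actin as loading control.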
Background: In western blotting, separated proteins are transferred to a membrane and probed.

Series [2] concerns SMS-KCNR. The series can be described thus: Inhibition of cell proliferation of SMS-KCNR cells […] after 48 hrs by BrdU assay. It counts as functional, cell-based. As to conditions: Homo sapiens. Summed up:
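SMS-KCNR cells were plated at 5 × 10^3 per well, attached overnight, and treated with 300 nM–5 μM drug for 48 hrs. BrdU (10 μM final) was added for a further 6 hrs. Fixed cells were incubated with anti-BrdU–peroxidase for 2 hrs at 37 °C, developed with TMB, stopped with sulfuric acid, and read at 450 nm after blank subtraction. Triplicates were run, expressed as % of untreated absorbance.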
Background: Incorporation of labelled thymidine or its analogues reports DNA synthesis.

A short description of series [3]: Cell cycle arrest in SMS-KCNR cells by accumulation at G2/M phase at 3 uM after 24 hrs by flow cytometry. Format: functional, cell-based. As to conditions: Homo sapiens. Summed up: (§3)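 Cells were plated in 100 mm dishes at 7.5 × 10^5 per dish, left to attach overnight, then exposed to 3.0 μM drug for 12 or 24 hrs. Floating and scraped adherent cells were pooled and fixed in ice-cold 70% ethanol for 30 min. They were stained with 50 μg/mL propidium iodide plus 100 μg/mL RNase, 30 min at 37 °C in the dark. Flow cytometry read 10,000 gated single-cell events per sample. Results are given as % of cells per sub-population, with sub-G0/G1 taken as apoptotic.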

Series [4] can be described thus: Cell cycle arrest in SMS-KCNR cells by accumulation at S phase at 3 uM after 24 hrs by flow cytometry. It counts as functional, cell-based. Particulars: Homo sapiens. The gist of the method: as §3
In general terms: In flow cytometry, cells or beads pass a laser one at a time.

The nature of series [5]: Cytotoxicity against lung fibroblast cells after 48 hrs by MTS assay. Particulars: human. It counts as cell-based. Summed up:
as §1

A further series has as its system IMR-32. The series can be described thus: Cytotoxicity against IMR32 cells after 48 hrs by MTS assay. Format: functional, cell-based. As to conditions: Homo sapiens. The gist of the method: as §1
The subject of series [6] is SMS-KCNR. As to the kind of experiment: Reduction of SMS-KCNR cell viability at 5 uM after 48 hrs in presence of Z-DEVD-FMK. Particulars: Homo sapiens. Format: functional, cell-based. The gist of the method: (§4)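 SMS-KCNR cells were pre-incubated for 2 hrs with 40 μM caspase inhibitor (Z-VAD-FM, Z-DEVD-FMK, Z-IETD-FMK or Z-LEHD-FMK). Drug was then added at 5.0 μM for 48 hrs and viability measured. Triplicates were run, and values are mean ± SD of a representative experiment as % viability of untreated cells.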

Series [7] in a line: Cell cycle arrest in SMS-KCNR cells by accumulation at G0/G1 phase at 3 uM after 12 hrs by flow cytometry. It counts as functional, cell-based. As to conditions: Homo sapiens. Summed up: as §3
Series [8] concerns SMS-KCNR. The series can be described thus: Effect on JNK activation in SMS-KCNR cells after 1 hr by Western blotting. Format: cell-based. As to conditions: Homo sapiens. The gist of the method:
as §2

The subject of series [9] is SMS-KCNR. As to the kind of experiment: Reduction of SMS-KCNR cell viability at 5 uM after 48 hrs in presence of Z-VAD-FM. It counts as functional, cell-based. As to conditions: Homo sapiens. Summed up:
as §4

The subject of series [10] is SMS-KCNR. The series can be described thus: Reduction of SMS-KCNR cell viability at 5 uM after 48 hrs in presence of Z-IETD-FMK. Particulars: Homo sapiens. It counts as functional, cell-based. The gist of the method: as §4
Series [11] concerns the target MAP kinase p38 (Homo sapiens) (UniProt O15264+Q15759+Q16539+P53778). As to the kind of experiment: Effect on p38 activation in SMS-KCNR cells after 1 hr by Western blotting. It counts as cell-based. Summed up: as §2
The subject of series [12] is SMS-KCNR. The series can be described thus: Cytotoxicity against SMS-KCNR cells at 2.5 uM to 5.0 uM after 48 hrs by MTS assay. Format: functional, cell-based. As to conditions: Homo sapiens. The gist of the method: as §1
In series [13] the test system is SMS-KCNR. As to the kind of experiment: Reduction of SMS-KCNR cell viability at 5 uM after 48 hrs in presence of Z-LEHD-FMK. Format: functional, cell-based. Particulars: Homo sapiens. Summed up: as §4
A short description of series [14]: Cell cycle arrest in SMS-KCNR cells by accumulation at S phase at 3 uM after 12 hrs by flow cytometry. Particulars: Homo sapiens. It counts as functional, cell-based. The gist of the method: as §3
Series [15] deals with SMS-KCNR. As to the kind of experiment: Induction of apoptosis in SMS-KCNR cells assessed as increase in caspase 3 activation by Western blotting. It counts as functional, cell-based. As to conditions: Homo sapiens. Summed up:
as §2

In series [16] the test system is SMS-KCNR. As to the kind of experiment: Cytotoxicity against SMS-KCNR cells after 48 hrs by MTS assay. It counts as functional, cell-based. Particulars: Homo sapiens. The gist of the method:
as §1

For series [17], the system named is SMS-KCNR. The series can be described thus: Induction of apoptosis in SMS-KCNR cells assessed as increase in PARP1 activation by Western blotting. It counts as functional, cell-based. Particulars: Homo sapiens. The gist of the method: as §2
The nature of series [18]: Induction of apoptosis in SMS-KCNR cells at 3 uM after 12 hrs by flow cytometry. It counts as functional, Homo sapiens. The gist of the method: as §3
The next series concerns SH-SY5Y. The series can be described thus: Cytotoxicity against SH-SY5Y cells after 48 hrs by MTS assay. It counts as functional, cell-based. Particulars: Homo sapiens. The gist of the method:
as §1

Series [19] can be described thus: Cell cycle arrest in SMS-KCNR cells by accumulation at G2/M phase at 3 uM after 12 hrs by flow cytometry. Format: functional, cell-based. As to conditions: Homo sapiens. Summed up: as §3
In series [20] the test system is SMS-KCNR. The series can be described thus: Induction of apoptosis in SMS-KCNR cells assessed as increase in caspase 9 activation by Western blotting. Format: functional, cell-based. As to conditions: Homo sapiens. Summed up:
as §2

Series [21] is described as follows: Cell cycle arrest in SMS-KCNR cells by accumulation at G0/G1 phase at 3 uM after 24 hrs by flow cytometry. As to conditions: Homo sapiens. Format: functional, cell-based. The gist of the method:
as §3

Series [22] concerns the target RAC-alpha serine/threonine-protein kinase (Homo sapiens) (UniProt P31749). As to the kind of experiment: Inhibition of AKT in SMS-KCNR cells after 36 hrs by Western blotting. It counts as cell-based. Summed up: as §2
Series [23] in a line: Induction of apoptosis in SMS-KCNR cells at 3 uM after 24 hrs by flow cytometry. Format: functional, Homo sapiens. Summed up: as §3

Structures are written as SMILES. Activity calls are given as the source filed them. No cut-off for these calls is given here.

As usually defined, the IC50 is the point on the concentration scale where inhibition reaches its midpoint.

Chain of RAC-alpha serine/threonine-protein kinase (Homo sapiens) (P31749 whole entry): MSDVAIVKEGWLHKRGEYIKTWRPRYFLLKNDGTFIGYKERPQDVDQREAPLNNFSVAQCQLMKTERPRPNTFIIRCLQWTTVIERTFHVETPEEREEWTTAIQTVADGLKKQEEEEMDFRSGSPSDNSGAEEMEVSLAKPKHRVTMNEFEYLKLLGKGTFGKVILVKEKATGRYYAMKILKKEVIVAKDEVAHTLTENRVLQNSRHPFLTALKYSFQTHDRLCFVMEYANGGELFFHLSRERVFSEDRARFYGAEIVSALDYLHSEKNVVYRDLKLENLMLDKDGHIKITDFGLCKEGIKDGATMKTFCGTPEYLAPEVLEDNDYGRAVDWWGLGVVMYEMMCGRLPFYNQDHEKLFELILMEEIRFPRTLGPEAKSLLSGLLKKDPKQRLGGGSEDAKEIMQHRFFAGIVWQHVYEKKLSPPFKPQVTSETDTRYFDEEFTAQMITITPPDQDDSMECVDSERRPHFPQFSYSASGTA

`Cc1cccc2c(CCN=C=S)c[nH]c12` gave an IC50 in the series on SK-N-SH of less than 2500 nM. The outcome in the series on SMS-KCNR [1], with SMS-KCNR [2], in the series with SMS-KCNR [6], in the series on SMS-KCNR [8], in the series on SMS-KCNR [9] and with SMS-KCNR [10] was Active. Besides, the outcome (in series [11]; with SMS-KCNR [12]; in the series on SMS-KCNR [13]; with SMS-KCNR [15]; with SMS-KCNR [17]; in the series on SMS-KCNR [20]) was Active. Further, the result in series [22] was Active. In addition, the Activity in [3] was 24.5%; in series [4], 6.5%; in [5], “Not Active”; with IMR-32 it was “Dose-dependent effect”; in series [7] it was 66.4%; in series [14], 7.3%. Also, the Activity entry is “Dose-dependent effect” in the series with SMS-KCNR [16]; 19.7% in series [18]; “Dose-dependent effect” with SH-SY5Y; 26.3% in series [19]; 68.9% in series [21]; 18.8% in series [23].
In turn, `S=C=NCCc1c[nH]c2ccc(OCc3ccccc3)cc12` yielded a 50% inhibitory concentration (IC50) in the series with SK-N-SH of less than 2500 nM. Moreover, the Activity entry with IMR-32, in the series on SMS-KCNR [16] and in the series with SH-SY5Y was “Dose-dependent effect” in each case.

The values above are taken from ChEMBL document CHEMBL1137504, “Effect of indole ethyl isothiocyanates on proliferation, apoptosis, and MAPK signaling in neuroblastoma cell lines” (Bioorg Med Chem Lett, 2007).
